Consider one compound from ChEMBL document CHEMBL2390929, “New nitric oxide donating 1,2,4-triazole/oxime hybrids: synthesis, investigation of anti-inflammatory, ulceroginic liability and antiproliferative activities” (Bioorg Med Chem, 2013).

The test system of data set [1] is Rattus norvegicus. Briefly: Gastrointestinal toxicity in albino rat assessed as severe atrophic gastritis and gland atrophy at 0.28 mmol/kg, po using haematoxylin and eosin staining by light microscopic analysis. Type of data set: organism-based. Particulars: in vivo. The gist of the method:
(§1)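 Adult male albino rats (120–140 g, Minia University), groups of four, fasted 24 h with water allowed. Oral dose 0.28 mmol/kg suspended in 0.5% aqueous CMC; vehicle-only controls. Gastric sections dewaxed, stained with haematoxylin 5–7 min, differentiated in 1% HCl/70% alcohol, counterstained with 1% eosin 10 min. Cleared in xylene, mounted, examined by light microscopy at ×400.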

In data set [2] the test system is Rattus norvegicus. The experiment in a line: Gastrointestinal toxicity in albino rat assessed as acute inflammatory cell infiltrating its whole thickness and apparently destroying surface of epithelium at 0.28 mmol/kg, po using haematoxylin and eosin staining by light microscopic analysis. Type of data set: organism-based. The note with it: in vivo. The method in brief: as §1

The test system of data set [3] is Rattus norvegicus. The experiment in a line: Antiinflammatory activity in albino rat assessed as inhibition of carrageenan-induced paw edema at 0.28 mmol/kg, po after 1 hr relative to control. Type of data set: functional. The method in brief: (§2)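 Adult male albino rats (120–140 g), four per group, fasted 24 h with water allowed. Test agent suspended in 0.5% w/v aqueous CMC and given orally at 0.28 mmol/kg; controls received CMC alone. After 30 min, 0.1 mL fresh 1% carrageenan in saline was injected subplantar into the right hind paw and saline into the left. Paw thickness was measured by Vernier caliper; % inhibition = [(VR−VL)control − (VR−VL)treated]/(VR−VL)control ×100. Mean ± SEM, one-way ANOVA.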
(In the carrageenan paw model, swelling and tenderness develop within hours.)

Data set [4] concerns Rattus norvegicus. Briefly: Antiinflammatory activity in albino rat assessed as inhibition of carrageenan-induced paw edema at 0.28 mmol/kg, po after 2 hrs relative to control. Type of data set: functional. The gist of the method:
as §2

Data set [5] has as its system Rattus norvegicus. The experiment in a line: Gastrointestinal toxicity in albino rat assessed as ulcer index at 0.28 mmol/kg, po (reference value: 0.60 +/- 0.05). The note with it: in vivo. Type of data set: organism-based.
For data set [6], the system named is Rattus norvegicus. The experiment in a line: Antiinflammatory activity in albino rat assessed as inhibition of carrageenan-induced paw edema at 0.28 mmol/kg, po after 3 hrs relative to control. Type of data set: functional. The method in brief:
as §2

Data set [7] deals with Rattus norvegicus. The experiment in a line: Gastrointestinal toxicity in albino rat assessed as decreased in thickness with marked loss of mucosal membrane at areas of ulceration at 0.28 mmol/kg, po using haematoxylin and eosin staining by light microscopic analysis. Type of data set: organism-based. Particulars: in vivo. The method in brief:
as §1

Data set [8] concerns Rattus norvegicus. Briefly: Gastrointestinal toxicity in albino rat assessed as acute inflammatory cell infiltrating its whole thickness and apparently destroying epithelial lining of gastric pits at 0.28 mmol/kg, po using haematoxylin and eosin staining by light microscopic analysis. Type of data set: organism-based, Stomach. The note with it: in vivo. The method in brief: as §1

The subject of data set [9] is Rattus norvegicus. The experiment in a line: Antiinflammatory activity in albino rat assessed as inhibition of carrageenan-induced paw edema at 0.28 mmol/kg, po after 4 hrs relative to control. Type of data set: functional. The gist of the method:
as §2

Data set [10] relates to Rattus norvegicus. Briefly: Gastrointestinal toxicity in albino rat assessed as capillary vasodilatation associated with accumulation of edema fluid in lamina propria at 0.28 mmol/kg, po using haematoxylin and eosin staining by light microscopic analysis. Type of data set: organism-based. The note with it: in vivo. The gist of the method:
as §1

The subject of data set [11] is Rattus norvegicus. The experiment in a line: Gastrointestinal toxicity in albino rat assessed as apoptotic glandular epithelial cells at 0.28 mmol/kg, po using haematoxylin and eosin staining by light microscopic analysis. Type of data set: organism-based, Epithelial cell. Particulars: in vivo. The method in brief: as §1
Data set [12] has as its system Rattus norvegicus. Briefly: Antiinflammatory activity in albino rat assessed as inhibition of carrageenan-induced paw edema at 0.28 mmol/kg, po after 5 hrs relative to control. Type of data set: functional. The method in brief:
as §2

Take `COc1ccc2c(c1)c(CC(=O)O)c(C)n2C(=O)c1ccc(Cl)cc1` [INDOMETHACIN]: the Activity entry with Rattus norvegicus [1], in the data set on Rattus norvegicus [2], in the data set with Rattus norvegicus [7], in the data set with Rattus norvegicus [8], in the data set on Rattus norvegicus [10] and in the data set on Rattus norvegicus [11] was “Toxic” in each case. For the same compound, the inhibition in vivo at 280 µmol/kg with Rattus norvegicus [3] amounted to 51%; with Rattus norvegicus [4], 67%; in the data set with Rattus norvegicus [6], 74%; in the data set with Rattus norvegicus [9], 83%; in the data set on Rattus norvegicus [12], 87%. The UI in the data set on Rattus norvegicus [5] came out at 63.45.

What is called inhibition in vivo is the percentage by which the read-out fell short of the control.
